Data set [1] is described as follows: Rat free systemic exposure in carcinogenicity study. It counts as in vivo. Put shortly: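 Satellite carcinogenicity rats (10 per sex per dose) dosed orally at 20, 60 or 180/120 mg/kg/day. Heparinised blood taken on Days 1 and 3 and in Weeks 26 and 52, at 2–24 h post-dose (3 rats per sex per time point). Analysed by protein precipitation and LC-MS/MS.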
Data set [2] in a line: Body weight and food consumption in rat 2 year carcinogenicity study. It counts as in vivo. Put shortly: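 Seven-week-old Wistar Han rats, 50 per sex per group, gavaged daily for 2 years with 0, 20, 60 or 180 (female)/120 (male) mg/kg/day. Vehicle was 1% carboxymethylcellulose with 0.1% polysorbate 80 (w/v) at 5 mL/kg. Body weights taken pretreatment, daily to Week 13, then weekly. Analysis by Hartley's jackknifed F-max test and Fisher's F-protected t-test.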

The target of a further data set is T1, dopamine D4.2 receptor (Homo sapiens, UniProt P21917, DEL265-296).
T1 sequence (P21917 with tags, fused parts or gaps DEL265-296): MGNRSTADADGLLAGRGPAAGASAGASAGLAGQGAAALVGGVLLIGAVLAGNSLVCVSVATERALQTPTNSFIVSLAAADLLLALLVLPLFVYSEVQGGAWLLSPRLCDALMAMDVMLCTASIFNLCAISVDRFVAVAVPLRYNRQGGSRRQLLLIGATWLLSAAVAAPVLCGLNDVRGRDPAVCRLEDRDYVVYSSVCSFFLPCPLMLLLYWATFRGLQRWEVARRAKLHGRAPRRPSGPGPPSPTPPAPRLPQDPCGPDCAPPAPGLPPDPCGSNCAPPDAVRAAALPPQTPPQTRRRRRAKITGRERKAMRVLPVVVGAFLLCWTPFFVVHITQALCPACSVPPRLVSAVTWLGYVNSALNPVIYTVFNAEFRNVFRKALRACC
In words: Dopamine D4.2 receptor radioligand binding. Particulars: 10 μM, human recombinant CHO-K1 cells. Put shortly:
(§1)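 Human recombinant receptors expressed in CHO cells (D1, D2L) or CHO-K1 cells (D4.2) were used in radioligand binding assays with [3H]SCH-23390 (D1), [3H]spiperone (D2L) or [3H]dopamine (D4.2). The test compound or its metabolite was tested at a single concentration of 10 μM. Results are expressed as percent inhibition of specific binding.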

In data set [3] the test system is L5178Y/TK + 1 mouse lymphoma cells. In words: Mouse lymphoma in vitro assay. It counts as cell-based. Put shortly: (§2)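 Genotoxicity screens. Ames: Salmonella strains exposed to 3–3000 μg/plate with and without metabolic activation; read-out was reverse-mutation frequency. Mouse lymphoma: L5178Y/TK+ cells treated for 4 h with S9 (15.7–41.8 μg/mL), for 4 h without S9 (5.23–15.7 μg/mL), and for 24 h without S9; read-out was clone number. Micronucleus: male and female Alderly Park rats given 2000 mg/kg; micronuclei scored 24 or 48 h post-dose.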

The test system of data set [4] is TA1535 TA100 TA102 TA98 TA1537. The data set can be described thus: Ames in vitro assay. The data set is classed as cell-based, Salmonella. Put shortly: as §2
The target in a further data set is dopamine D2L receptor (Homo sapiens, UniProt P14416). In words: Dopamine D2L receptor radioligand binding. To be noted: 10 μM, human recombinant CHO cells. Put shortly: as §1
A further data set deals with dopamine D1 receptor (Homo sapiens, UniProt P21728). The data set can be described thus: Dopamine D1 receptor radioligand binding. Particulars: 10 μM, [3H] SCH-23390, human recombinant CHO cells. Put shortly: as §1
The next data set is described as follows: Protein binding, rat. It counts as in vitro ADME.

A value given as a limit tells only on which side of the number the result lay.

Sequence of dopamine D2L receptor (P14416 whole entry): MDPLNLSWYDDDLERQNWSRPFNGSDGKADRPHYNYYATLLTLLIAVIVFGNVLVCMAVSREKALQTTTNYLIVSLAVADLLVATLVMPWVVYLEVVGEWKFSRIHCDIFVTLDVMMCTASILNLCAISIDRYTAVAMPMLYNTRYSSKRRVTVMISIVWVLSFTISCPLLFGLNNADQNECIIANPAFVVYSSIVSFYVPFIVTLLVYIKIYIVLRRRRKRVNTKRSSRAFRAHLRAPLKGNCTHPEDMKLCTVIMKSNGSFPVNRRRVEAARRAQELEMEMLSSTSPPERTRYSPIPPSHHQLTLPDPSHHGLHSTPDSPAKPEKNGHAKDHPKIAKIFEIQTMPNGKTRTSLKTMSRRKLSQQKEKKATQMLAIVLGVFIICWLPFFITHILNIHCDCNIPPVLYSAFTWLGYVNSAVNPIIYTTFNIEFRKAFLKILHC
Sequence of dopamine D1 receptor (P21728 whole entry): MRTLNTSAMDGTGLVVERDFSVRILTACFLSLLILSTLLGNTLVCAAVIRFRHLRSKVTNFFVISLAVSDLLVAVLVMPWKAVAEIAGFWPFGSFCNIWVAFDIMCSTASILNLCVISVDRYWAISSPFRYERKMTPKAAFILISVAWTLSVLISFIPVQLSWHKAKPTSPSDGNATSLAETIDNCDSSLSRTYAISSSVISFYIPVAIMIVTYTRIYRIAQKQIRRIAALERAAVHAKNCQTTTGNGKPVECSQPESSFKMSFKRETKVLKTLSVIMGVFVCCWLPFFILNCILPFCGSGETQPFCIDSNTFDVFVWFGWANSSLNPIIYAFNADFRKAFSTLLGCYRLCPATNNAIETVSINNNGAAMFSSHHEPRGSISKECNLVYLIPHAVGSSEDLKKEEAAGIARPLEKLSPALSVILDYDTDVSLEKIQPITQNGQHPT

As usually defined, the fraction unbound is free concentration divided by total concentration. Lower therefore signals little free substance. As to `CCCSc1nc(N[C@@H]2C[C@H]2c2ccc(F)c(F)c2)c2nnn([C@@H]3C[C@H](OCCO)[C@@H](O)[C@H]3O)c2n1` [Ticagrelor], in data set [1] (high dose group, based on 99.0% protein binding), the “Rat free systemic exposure maximal concentration (Cmax)” value was 502 nM. Moreover, the “Rat free systemic exposure Cmax” value was 43 nM in data set [1] (low dose group) and 157 nM in data set [1] (mid dose group). Further, in data set [2] (female rats, 180 mg/kg/day), the “Body weight lower than the control group by the end of study” value is listed as “approximately 20%”. In addition, the Food consumption entry in data set [2] (female rats, 180 mg/kg/day) is reported as “significantly decreased food consumption in 10 out of the last 14 measurements”; in data set [2] (male rats), “no consistent food consumption differences”. In data set [2] (male rats, high dose group (120 mg/kg/day)), the “Body weight difference from the control group at the end of the study” value is on record as not above 10%. Besides, at dopamine D4.2 receptor, the “Inhibition of radioligand binding at the D4.2 receptor” value is on record as “neither Ticagrelor nor metabolite caused inhibition”. In data set [3], the “Mouse lymphoma in vitro: Conclusion” value was “Negative”. For the same compound, the “Mouse lymphoma in vitro: Results” value in data set [3] (15.7–41.8 μg/mL (4 h + S9), 5.23–15.7 μg/mL (4 h − S9), 15.7–36.6 (24 h − S9)) is on record as “No increased number of clones associated with treatment”. Also, the “Ames in vitro assay: Conclusion” value in data set [4] was “Negative”. Besides, the “Ames in vitro assay: Results” value in data set [4] (3–3000 μg/plate, with or without metabolic activation) was “No increased frequency of reverse mutations with or without metabolic activation”. Also, on dopamine D2L receptor, the “Inhibition of radioligand binding at the D2L receptor” value was “neither Ticagrelor nor metabolite caused inhibition”. Moreover, the “Inhibition of radioligand binding at the D1 receptor” value at dopamine D1 receptor is listed as “neither Ticagrelor nor metabolite caused inhibition”. This compound registered an unbound share (fraction unbound) in “Protein binding, rat” of 0.01.
